{"data": "Results gathered from unrelated publications", "NTRK3": "NT-3 growth factor receptor (NTRK3, Homo sapiens, UniProt Q16288)", "CXCR4": "C-X-C chemokine receptor type 4 (CXCR4, Homo sapiens, UniProt P61073)", "ACVR1": "Activin receptor type-1 (ACVR1, Homo sapiens, UniProt Q04771)", "CDK9 with cyclin T1": "Cyclin-dependent kinase 9, with cyclin T1 (CDK9, Homo sapiens, UniProt P50750)", "PLA2G5": "Phospholipase A2 group V (PLA2G5, Homo sapiens, UniProt P39877)", "MDH2": "Malate dehydrogenase, mitochondrial (MDH2, Sus scrofa, UniProt P00346)", "SRC": "Proto-oncogene tyrosine-protein kinase Src (SRC, Homo sapiens, UniProt P12931)", "note": "Protocols differ between the studies behind these lines."}
{"SMILES": "Cc1ccc(C(=O)Nc2ccc(Oc3cc4cnn(C)c4cc3-c3cn[nH]c3)c(F)c2)c(=O)n1-c1ccc(F)cc1", "target": "Tyrosine-protein kinase Mer (MERTK, Homo sapiens, UniProt Q12866)", "observed": "cell growth or viability", "method": "ATP luminescence", "IC50 [µM]": 0.01}
{"SMILES": "CCn1ncc2c1-c1cnc(N)c(c1)O[C@H](C)c1cc(F)ccc1-c1nn(C)nc1C2", "target": "NTRK3", "observed": "enzyme activity", "action": "inhibitor", "method": "radiometric", "IC50 [µM]": 0.154}
{"SMILES": "CCc1ccc(OCc2nnc(SCc3nc(C)no3)n2Cc2ccccc2)cc1", "target": "CXCR4", "observed": "β-arrestin recruitment", "IC50 [µM]": 50}
{"SMILES": "CC(C)(C)n1nc(-c2cnc3cc(OC4CC4)ccc3c2)c(C(N)=O)c1N", "target": "ACVR1", "observed": "cell-free assay", "IC50 [µM]": "> 10"}
{"SMILES": "CCN(CC)CCOc1ccc2c(c1)C(=O)c1cc(OCCN(CC)CC)ccc1-2", "target": "Acetylcholinesterase (ACHE, Homo sapiens, UniProt P22303)", "observed": "enzyme activity", "action": "inhibitor", "IC50 [µM]": 0.0646}
{"SMILES": "O=c1cc(-c2ccc3c(c2)OCO3)oc2c1ccc1occc12", "target": "CDK9 with cyclin T1", "observed": "enzyme activity", "action": "inhibitor", "method": "ADP detection", "IC50 [µM]": 31.4}
{"SMILES": "CC/C(=N\\NC(=O)C(C)Nc1ccccc1)c1ccc(O)c(C)c1O (stereo not drawn)", "target": "Serine/threonine-protein kinase Sgk2 (SGK2, Homo sapiens, UniProt Q9HBY8)", "observed": "enzyme activity", "action": "inhibitor", "IC50 [µM]": 0.0117}
{"SMILES": "CN1CCN(c2ccc(Nc3ncc4cc(C#N)c(=O)n(C5CCCC5)c4n3)cc2)CC1", "target": "Cyclin-dependent kinase 1, with cyclin A (CDK1, Homo sapiens, UniProt P06493)", "observed": "enzyme activity", "action": "inhibitor", "IC50 [µM]": 7.41}
{"SMILES": "Cc1n[nH]c2nncnc12", "target": "deoD (Escherichia coli, UniProt P0ABP8)", "observed": "enzyme activity", "action": "inhibitor", "pH": "pH 7", "IC50 [µM]": "~700"}
{"SMILES": "CCc1ccc(NC(=O)c2nc(S(C)(=O)=O)ncc2N(Cc2ccccc2)Cc2ccco2)cc1", "target": "CXCR4", "observed": "β-arrestin recruitment", "action": "antagonist", "IC50 [µM]": 13}
{"SMILES": "O=C(O)/C=C/c1ccc(O)c(O)c1", "target": "PLA2G5", "observed": "enzyme activity", "action": "inhibitor", "method": "Ellman", "IC50 [µM]": 26.8}
{"SMILES": "[Na+].[Na+].[Na+].[O]=[V]([O-])([O-])[O-]", "target": "Tyrosine-protein phosphatase non-receptor type 6 (PTPN6, Homo sapiens, UniProt P29350)", "observed": "enzyme activity", "action": "inhibitor", "method": "absorbance", "IC50 [µM]": 4.4}
{"SMILES": "Cc1ccc(S(=O)(=O)Nc2ccc(-c3nc4cc(NS(=O)(=O)c5ccc(C)cc5)ccc4o3)cc2)cc1", "target": "MDH2", "observed": "enzyme activity", "action": "inhibitor", "IC50 [µM]": "> 62.5"}
{"SMILES": "CC(C)(C)n1nc(-c2ccc3nc(OC4CC4)ccc3c2)c(C(N)=O)c1N", "target": "ACVR1", "observed": "cell-free assay", "IC50 [µM]": "> 10"}
{"SMILES": "CCS(=O)(=O)c1ncc(N(Cc2ccccc2)Cc2ccco2)c(C(=O)Nc2ccc(C)cc2)n1", "target": "CXCR4", "observed": "β-arrestin recruitment", "action": "antagonist", "IC50 [µM]": 25}
{"SMILES": "CNC(=O)c1cc2c(Oc3ccc(NC(=O)C4(C(=O)Nc5ccc(F)cc5)CC4)cc3)ccnc2cc1OC", "target": "NTRK3", "observed": "enzyme activity", "action": "inhibitor", "method": "radiometric", "IC50 [µM]": 0.01}
{"SMILES": "Cc1ccc(CN(Cc2ccco2)c2cnc(S(C)(=O)=O)nc2C(=O)Nc2ccc(C)cc2)cc1", "target": "CXCR4", "observed": "β-arrestin recruitment", "action": "antagonist", "IC50 [µM]": 25}
{"SMILES": "CCN1CCN(Cc2ccc(NC(=O)c3ccc(C)c(NC(=O)c4cncc(-c5cccs5)c4)c3)cc2C(F)(F)F)CC1", "target": "Ephrin type-A receptor 2 (EPHA2, Homo sapiens, UniProt P29317)", "observed": "enzyme activity", "action": "inhibitor", "method": "ADP detection", "IC50 [µM]": 0.419}
{"SMILES": "COc1ccc(S(=O)(=O)Nc2ccc3oc(-c4ccc(NC(=O)C5CCN(C(C)=O)CC5)cc4)nc3c2)cc1", "target": "MDH2", "observed": "enzyme activity", "action": "inhibitor", "IC50 [µM]": "> 62.5"}
{"SMILES": "CCOC(=O)C1CCN(C(=O)c2ccc(N(CC)Cc3cnc4nc(N)nc(N)c4n3)cc2)CC1", "target": "Cytochrome P450 2C9 (CYP2C9, Homo sapiens, UniProt P11712)", "observed": "enzyme activity", "action": "inhibitor", "method": "luciferase", "IC50 [µM]": 8.51}
{"SMILES": "O=c1cc(-c2ccccc2)oc2ccc3ccccc3c12", "target": "CDK9 with cyclin T1", "observed": "enzyme activity", "action": "inhibitor", "method": "ADP detection", "IC50 [µM]": "> 10"}
{"SMILES": "O=S(=O)(Nc1ccc(-c2nc3cc(NS(=O)(=O)c4ccc(Br)cc4)ccc3o2)cc1)c1ccc(Br)cc1", "target": "MDH2", "observed": "enzyme activity", "action": "inhibitor", "IC50 [µM]": "> 62.5"}
{"SMILES": "Cc1cccc(C)c1NC(=O)c1nc(S(C)(=O)=O)ncc1N(Cc1ccccc1)Cc1ccco1", "target": "CXCR4", "observed": "β-arrestin recruitment", "action": "antagonist", "IC50 [µM]": 316}
{"SMILES": "COc1ccc2c(Oc3ccc4c(C(=O)Nc5ccccc5N)cccc4c3)ccnc2c1", "target": "SRC", "observed": "enzyme activity", "action": "inhibitor", "IC50 [µM]": "> 0.5"}
{"SMILES": "O=C(O)c1cc(O)c(O)c(O)c1", "target": "PLA2G5", "observed": "enzyme activity", "action": "inhibitor", "method": "Ellman", "IC50 [µM]": 9.79}
{"SMILES": "O=C(O)/C=C\\C(=O)Nc1ccc(S(=O)(=O)Nc2ncccn2)cc1", "target": "Dipeptidyl peptidase 4 (DPP4, Homo sapiens, UniProt P27487)", "observed": "enzyme activity", "action": "inhibitor", "method": "fluorescence", "IC50 [µM]": 54.6}
{"SMILES": "C=CC(=O)Nc1ccc(N2CCC[C@@H](Nc3ncc(Cl)c(-c4c[nH]c5ccccc45)n3)C2)c(F)c1", "target": "CDK9 with cyclin T1", "observed": "enzyme activity", "action": "inhibitor", "method": "FRET", "IC50 [µM]": 0.436}
{"SMILES": "COc1ccc(-c2nn3c(C)nnc3s2)cc1", "target": "DNA dC->dU-editing enzyme APOBEC-3A (Homo sapiens, UniProt P31941)", "observed": "enzyme activity", "action": "inhibitor", "IC50 [µM]": "> 100"}
{"SMILES": "N=C(N)NCCCC[C@@H]1NC(=O)CCSSC[C@@H](C(N)=O)NC(=O)[C@@H]2CCCN2C(=O)[C@H](Cc2c[nH]c3ccccc23)NC(=O)[C@H](CC(=O)O)NC(=O)CNC1=O", "target": "CXCR4", "observed": "β-arrestin recruitment", "action": "antagonist", "IC50 [µM]": "> 30"}
{"SMILES": "O=C(Nc1ccn(Cc2ccc(O)cc2C(F)(F)F)n1)c1c(F)cccc1F", "target": "Voltage-dependent T-type calcium channel subunit alpha-1H (CACNA1H, Homo sapiens, UniProt O95180)", "observed": "ion current", "action": "inhibitor", "IC50 [µM]": "> 10"}
{"SMILES": "NC(=O)c1ccc[n+]([C@@H]2O[C@H](COP(=O)([O-])OP(=O)(O)OC[C@H]3O[C@@H](n4cnc5c(N)ncnc54)[C@H](O)[C@@H]3O)[C@@H](O)[C@H]2O)c1", "target": "Poly [ADP-ribose] polymerase tankyrase-1 (TNKS, Homo sapiens, UniProt O95271)", "observed": "enzyme activity", "action": "inhibitor", "IC50 [µM]": 395}
{"SMILES": "CC(=O)c1ccc(/N=N/c2cc(/C=C/C(=O)O)ccc2O)cc1", "target": "PLA2G5", "observed": "enzyme activity", "action": "inhibitor", "method": "Ellman", "IC50 [µM]": 42.5}
{"SMILES": "O=S(=O)(Nc1ccc(-c2nc3cc(NS(=O)(=O)c4ccc(C(F)(F)F)cc4)ccc3o2)cc1)c1ccc(C(F)(F)F)cc1", "target": "MDH2", "observed": "enzyme activity", "action": "inhibitor", "IC50 [µM]": "> 62.5"}
{"SMILES": "Cc1cnc(-c2ccc(-c3ccc(NC(=O)Nc4c(F)cc(F)cc4F)cc3F)c3c2C(=O)NC3)[nH]1", "target": "SRC", "observed": "enzyme activity", "action": "inhibitor", "IC50 [µM]": 0.0004}
{"SMILES": "COc1ccc(S(=O)(=O)Nc2ccc(-c3nc4cc(NS(=O)(=O)c5ccc(OC)cc5)ccc4o3)cc2)cc1", "target": "MDH2", "observed": "enzyme activity", "action": "inhibitor", "IC50 [µM]": "> 62.5"}
{"SMILES": "C/C(=C\\C(=O)OCCCCCCCCC(=O)O)C[C@@H]1OC[C@H](C[C@@H]2O[C@H]2[C@@H](C)[C@H](C)O)[C@@H](O)[C@H]1O", "target": "CXCR4", "observed": "calcium signal", "action": "antagonist", "IC50 [µM]": "> 100"}
{"SMILES": "COc1ccc(S(=O)(=O)Nc2ccc3oc(-c4ccc(NS(=O)(=O)c5cc(F)ccc5OC)cc4)nc3c2)cc1", "target": "MDH2", "observed": "enzyme activity", "action": "inhibitor", "IC50 [µM]": "> 62.5"}
{"SMILES": "C[C@@H](N)COc1ccc(-c2cnc3ccc(N[C@H](C)c4cccc(F)c4)nn23)cc1", "target": "NTRK3", "observed": "enzyme activity", "action": "inhibitor", "IC50 [µM]": 0.0042}
{"SMILES": "COc1ccccc1S(=O)(=O)Nc1ccc(-c2nc3cc(NS(=O)(=O)c4ccccc4OC)ccc3o2)cc1", "target": "MDH2", "observed": "enzyme activity", "action": "inhibitor", "IC50 [µM]": "> 62.5"}
{"SMILES": "O=P([O-])(O)C(O)(C[n+]1cccc(-c2ccccc2)c1)P(=O)(O)O (stereo not drawn)", "target": "Geranylgeranyl pyrophosphate synthase (GGPS1, Homo sapiens, UniProt O95749)", "observed": "enzyme activity", "action": "inhibitor", "IC50 [µM]": 15.8}
{"SMILES": "COc1ccc(S(=O)(=O)Nc2ccc3oc(-c4ccc(NC(=O)c5cccc(C)c5[N+](=O)[O-])cc4)nc3c2)cc1", "target": "MDH2", "observed": "enzyme activity", "action": "inhibitor", "IC50 [µM]": "> 62.5"}
{"SMILES": "CCn1c(COC(=O)c2ccccc2NC(=O)c2ccco2)nc2cc(S(=O)(=O)N(C)C)ccc21", "target": "CXCR4", "observed": "β-arrestin recruitment", "action": "antagonist", "IC50 [µM]": 63}
